# Laboratory results reported in ChEMBL document CHEMBL4196141, “Improved Antibacterial Activity of the Marine Peptide N6 against Intracellular Salmonella Typhimurium by Conjugating with the Cell-Penetrating Peptide Tat11 via a Cleavable Linker” (J Med Chem, 2018).
# Activity calls are given as the source filed them. The rule behind the calls is not given here. Positions of bridges follow the written chain, without caps; N, C: chain ends. Residues, ends and D or L forms follow the SMILES beside them.
# Assays:
# [1] = Cytotoxicity in mouse RAW264.7 assessed as cell survival at 100 uM incubated for 8 hrs by MTT assay; assay type: cell-based; settings: RAW264.7 cells, read-out: Survival
# How it was run: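 RAW264.7 cells seeded at 2.5 × 10^4 cells/well, cultured 24 h, then exposed for 8 h to 2-fold dilutions from 100 to 0.625 µM. MTT at 5 mg/mL added for 4 h, formazan dissolved in DMSO, absorbance read at 570 nm. Untreated cells served as control. Samples run in triplicate.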
# [2] = Drug internalization in mouse RAW264.7 using FITC-labeled compound at 2 uM pre-incubated for 1 hr with macropinocytosis inhibitor amiloride followed by compound addition and subsequent incubation for 2 hrs by flow cytometry; assay type: ADME, cell-based; settings: raw264.7, 2 h
# How it was run: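 RAW264.7 cells were pretreated 1 h at 37 °C with 3 mM amiloride, 20 µM nocodazole, 6 µg/mL chlorpromazine or 5 mM MβCD. FITC-labeled peptide was then added for 2 h at 37 °C. Extracellular fluorescence was quenched with 0.4% Trypan blue and intracellular fluorescence read by flow cytometry against an untreated control.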
# [3] = system: Salmonella typhimurium; assay: Antibacterial activity against Salmonella typhimurium ATCC 14028 infected in ICR mouse model of peritonitis assessed as reduction colony forming units in intracellular fluids at 1 umol/kg, ip dosed at 2 hrs post infection and measured after 10 hrs post dose; assay type: functional, Salmonella enterica subsp. enterica serovar Typhimurium
# How it was run: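 Six-week-old female ICR mice (six per group) received ip S. Typhimurium ATCC14028 (5 × 10^5 CFU, 0.5 mL). Peptide was given ip 2 h post-infection and mice were killed 10 h after treatment. Peritoneum was lavaged with 5 mL ice-cold PBS and total CFU counted. For intracellular CFU, pelleted cells were treated with 100 µg/mL gentamicin for 1 h at 37 °C, washed, lysed and plated. PBS served as negative control, ciprofloxacin as positive.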
# [4] = system: Salmonella typhimurium; assay: Antibacterial activity against Salmonella typhimurium ATCC 14028 infected in ICR mouse model of peritonitis assessed as reduction colony forming units in kidney at 1 to 2 umol/kg, ip dosed at 2 hrs post infection and measured after 10 hrs post dose relative to marine peptide N6; assay type: functional, Salmonella enterica subsp. enterica serovar Typhimurium; parameters: scale not given: the % may be the effect or the level left
# How it was run: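 Female ICR mice, six weeks old (six per group), were infected ip with S. Typhimurium ATCC14028 (5 × 10^5 CFU, 0.5 mL). Peptide was given ip at 1, 1.5 or 2 µmol/kg 2 h post-infection. Mice were killed 10 h after treatment, and kidneys and spleens were homogenized in sterile PBS for CFU counts of translocated bacteria. PBS-treated mice served as negative control, ciprofloxacin-treated mice as positive.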
# [5] = Drug uptake in mouse RAW264.7 using FITC-labeled compound at 5 uM incubated for 2 hrs by flow cytometry; assay type: ADME, cell-based; settings: raw264.7, 2 h
# How it was run: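 Confluent RAW264.7 cells were resuspended in PBS and incubated at 37 °C with 5 µM FITC-labeled peptide. Samples taken at 0.5 h and 2 h were quenched with 0.4% Trypan blue for extracellular fluorescence. Uptake (percent internalized cells) was read by flow cytometry, with free FITC as negative control.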
# [6] = system: Salmonella typhimurium; assay: Bactericidal activity against 2 hrs-gentamicin pre-exposed Salmonella typhimurium ATCC 14028 assessed as reduction colony forming units at 20 uM incubated for 10 hrs; assay type: functional, Salmonella enterica subsp. enterica serovar Typhimurium
# How it was run: (§1)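 Macrophage protection assay. RAW264.7 cells (5 × 10^4/well, 24 h) were infected with S. Typhimurium ATCC14028 at MOI 10 for 1 h in DMEM/10% FBS, exposed to 100 µg/mL gentamicin for 2 h at 37 °C, and PBS-washed. Peptides in DMEM/10% FBS were added for 10 h. Cells were lysed with 0.1% Triton X-100 and CFU plated; log10 CFU reduction versus untreated cells. Three replicates; two independent experiments; one-way ANOVA with Tukey.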
# [7] = system: Salmonella typhimurium; assay: Bactericidal activity against 2 hrs-gentamicin pre-exposed Salmonella typhimurium ATCC 14028 assessed as reduction colony forming units at 20 uM incubated for 10 hrs relative to marine peptide N6; assay type: functional, Salmonella enterica subsp. enterica serovar Typhimurium; parameters: scale not given: the % may be the effect or the level left; how it was run: as §1
# [8] = system: Salmonella typhimurium; assay: Antibacterial activity against Salmonella typhimurium ATCC 14028 assessed as time duration for reduction in growth using cathepsin B pre-treated compound at 1 to 2 MIC incubated for 1 to 24 hrs by time kill assay; assay type: functional, Salmonella enterica subsp. enterica serovar Typhimurium
# How it was run: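 Time-kill of cathepsin B-pretreated peptide (1 h, 37 °C, pH 5 buffer). Mid-log S. Typhimurium at 10^5 CFU/mL was exposed to 1× and 2× MIC at 37 °C with shaking at 250 rpm. Samples were taken every 2 h, serially diluted and plate-counted. N6 and ciprofloxacin served as controls.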
# [9] = system: Salmonella typhimurium; assay: Antibacterial activity against Salmonella typhimurium ATCC 14028 assessed as microbial inhibition zone pretreated for 1 hr at 4 to 100 degC by inhibition zone assay; settings: Salmonella enterica subsp. enterica serovar Typhimurium
# [10] = system: Salmonella typhimurium; assay: Antibacterial activity against Salmonella typhimurium ATCC 14028 infected in ICR mouse model of peritonitis assessed as mouse survival at 2 umol/kg, ip dosed at 0.5 and 8 hrs post infection and measured daily for 7 days
SMILES,"viability at 8 h, 100 µM [1] [%]",Drug uptake [2],Activity [3] [log10CFU],Activity [4] [%],Drug uptake [5] [%],Activity [6] [log10CFU],Activity [7] [%],Time [8],Activity [9],Activity [10] [%]
CC(C)[C@H](NC(=O)CCCCCN1C(=O)CC(SC[C@H](N)C(=O)N[C@@H](Cc2ccc(O)cc2)C(=O)NCC(=O)N[C@@H](CCCNC(=N)N)C(=O)N[C@@H](CCCCN)C(=O)N[C@@H](CCCCN)C(=O)N[C@@H](CCCNC(=N)N)C(=O)N[C@@H](CCCNC(=N)N)C(=O)N[C@@H](CCC(N)=O)C(=O)N[C@@H](CCCNC(=N)N)C(=O)N[C@@H](CCCNC(=N)N)C(=O)N[C@@H](CCCNC(=N)N)C(=O)O)C1=O)C(=O)N[C@@H](CCCNC(N)=O)C(=O)Nc1ccc(COC(=O)NCC(=O)N[C@@H](Cc2ccccc2)C(=O)N[C@@H](C)C(=O)N[C@@H](Cc2c[nH]c3ccccc23)C(=O)N[C@@H](CC(N)=O)C(=O)N[C@H](C(=O)N[C@H]2CSSC[C@@H](C(=O)N[C@@H](Cc3cnc[nH]3)C(=O)N[C@@H](CCCNC(=N)N)C(=O)N[C@@H](CCCNC(=N)N)C(=O)N[C@@H](C)C(=O)N[C@@H](CC(N)=O)C(=O)O)NC(=O)[C@H](C(C)C)NC(=O)[C@H](CCCNC(=N)N)NC(=O)[C@H](C(C)C)NC(=O)CNC(=O)[C@H](CC(N)=O)NC(=O)[C@H](CCCNC(=N)N)NC(=O)[C@H](Cc3ccc(O)cc3)NC(=O)[C@H](C(C)C)NC2=O)C(C)C)cc1 (stereo partly drawn),88.9,Active,1.39,81,95.8,1.06,67.2,<=2 hr,,
CC(C)[C@@H]1NC(=O)CNC(=O)[C@H](CC(N)=O)NC(=O)[C@H](CCCNC(=N)N)NC(=O)[C@H](Cc2ccc(O)cc2)NC(=O)[C@H](C(C)C)NC(=O)[C@@H](NC(=O)[C@@H](NC(=O)[C@H](CC(N)=O)NC(=O)[C@H](Cc2c[nH]c3ccccc23)NC(=O)[C@H](C)NC(=O)[C@H](Cc2ccccc2)NC(=O)CN)C(C)C)CSSC[C@@H](C(=O)N[C@@H](Cc2cnc[nH]2)C(=O)N[C@@H](CCCNC(=N)N)C(=O)N[C@@H](CCCNC(=N)N)C(=O)N[C@@H](C)C(=O)N[C@@H](CC(N)=O)C(N)=O)NC(=O)[C@H](C(C)C)NC(=O)[C@H](CCCNC(=N)N)NC1=O (H-GFAWNVCVYRNGVRVCHRRAN-NH2; disulfide 7-16),93.5,Not Active,2.22,200,75.2,2.01,96.3,<=2 hr,Active,100
